Activity calls are given as the source filed them. The rule behind the calls is not given here.
Test system: MDA-MB-435
Test: Cytotoxicity against human MDA-MB-435 cells
Assay type: functional, cell-based
Outline: (§1)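 MDA-MB-435 cells seeded at 5×10³ per well and allowed 4 h at 37 °C under 5% CO₂. They were then exposed to the agent alone or combined with camptothecin, with DMSO as vehicle control, for 48 h. MTS was developed 4 h and read at 490 nm with medium-only background subtracted. Percent was calculated relative to DMSO-treated cells.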

Row | SMILES | EC50 [nM]
1 | O=c1[nH]c2ccc(Cl)cc2c(N[C@@H]2CN3CCC2CC3)c1-c1nc2ccccc2[nH]1 | 80

Test system: MDA-MB-435
Test: Cytotoxicity against human MDA-MB-435 cells in presence of camptothecin
Assay type: functional, cell-based
Outline: as §1

Row | SMILES | Activity
2 | O=c1[nH]c2ccc(Cl)cc2c(N[C@@H]2CN3CCC2CC3)c1-c1nc2ccccc2[nH]1 | Active

Molecular target: T1, Serine/threonine-protein kinase Chk1 (Homo sapiens, UniProt O14757)
T1 sequence (O14757 whole entry): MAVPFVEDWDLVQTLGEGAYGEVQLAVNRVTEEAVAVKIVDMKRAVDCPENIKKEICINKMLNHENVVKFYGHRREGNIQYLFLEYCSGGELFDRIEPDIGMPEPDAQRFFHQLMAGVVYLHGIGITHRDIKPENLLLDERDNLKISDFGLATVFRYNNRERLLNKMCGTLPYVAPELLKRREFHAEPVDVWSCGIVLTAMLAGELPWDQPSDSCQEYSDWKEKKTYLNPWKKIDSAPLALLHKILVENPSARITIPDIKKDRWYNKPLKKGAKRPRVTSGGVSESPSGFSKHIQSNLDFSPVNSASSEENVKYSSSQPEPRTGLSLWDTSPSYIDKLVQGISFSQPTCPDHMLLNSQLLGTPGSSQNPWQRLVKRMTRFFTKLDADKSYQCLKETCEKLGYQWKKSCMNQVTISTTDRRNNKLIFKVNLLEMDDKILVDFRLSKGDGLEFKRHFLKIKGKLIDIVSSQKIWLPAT
Test: Inhibition of CHK1

Row | SMILES | IC50 [nM]
3 | Oc1nc2ccc(Cl)cc2c(NC2CCCNC2)c1-c1nc2ccccc2[nH]1 (stereo unspecified) | 1.04
4 | O=c1[nH]c2ccc(Cl)cc2c(NC2CCNCC2)c1-c1nc2ccccc2[nH]1 | 3.3
5 | Cc1ccc2nc(O)c(-c3nc4ccccc4[nH]3)c(N[C@@H]3CN4CCC3CC4)c2c1 | 0.35
6 | O=c1[nH]c2ccc(Cl)c(Cl)c2c(N[C@@H]2CN3CCC2CC3)c1-c1nc2ccccc2[nH]1 | 21.7
7 | O=c1[nH]c2ccccc2c(N[C@H]2CN3CCC2CC3)c1-c1nc2ccccc2[nH]1 | 482
8 | CCN(CC)c1c(-c2nc3ccccc3[nH]2)c(=O)[nH]c2ccccc12 | > 30000
9 | Cc1cccc2c(N[C@@H]3CN4CCC3CC4)c(-c3nc4ccccc4[nH]3)c(O)nc12 | 138
10 | O=c1[nH]c2ccccc2c(N[C@@H]2CN3CCC2CC3)c1-c1nc2ccccc2[nH]1 | 7.6
11 | Nc1c(-c2nc3ccccc3[nH]2)c(=O)[nH]c2ccccc12 | 731
12 | O=c1[nH]c2ccccc2c(O)c1-c1nc2ccccc2[nH]1 | 2950
13 | Oc1nc2ccc(Cl)cc2c(N[C@H]2CCNC2)c1-c1nc2ccccc2[nH]1 | 0.5
14 | Cc1ccc2nc(O)c(-c3nc4ccccc4[nH]3)c(NC3CCNCC3)c2c1 | 3.3
15 | Cc1ccc2[nH]c(=O)c(-c3nc4ccccc4[nH]3)c(NC3CCCNC3)c2c1 (stereo unspecified) | 1.4
16 | O=c1[nH]c2ccc(Cl)cc2c(N[C@@H]2CCNC2)c1-c1nc2ccccc2[nH]1 | 7.2

From ChEMBL document CHEMBL1147829, “4-(Aminoalkylamino)-3-benzimidazole-quinolinones as potent CHK-1 inhibitors” (Bioorg Med Chem Lett, 2006)
